Test results published in ChEMBL document CHEMBL1135748, “4-Substituted D-glutamic acid analogues: the first potent inhibitors of glutamate racemase (MurI) enzyme with antibacterial activity” (J Med Chem, 2002).
Values after ≈ are worked out from the molar mass of the structure shown.

Experiments:
Streptococcus pneumoniae [1] = test: In vitro whole cell growth inhibition against PN-R6 strain of Streptococcus pneumoniae; assay type: functional
Summary of the method: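 NCCLS microtiter broth dilution. Compounds in DMSO, 2-fold serial dilutions from 250 to 0.25 µg/mL in Mueller–Hinton II broth plus 5% lysed horse blood. Inoculum 5 × 10^5 CFU/mL; final DMSO 2.5%. Incubated overnight at 35 °C. MIC is the lowest concentration visibly inhibiting growth.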

[2] = Inhibitory activity against recombinant Glutamate Racemase from Streptococcus pneumoniae expressed in Escherichia coli
Summary of the method: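 Enzyme purified by Ni(II) IMAC, imidazole gradient, from E. coli paste overexpressing the S. pneumoniae racemase; dialysed into Tris-HCl pH 7.8 with β-mercaptoethanol. Enzyme (6 µg mL-1) with 10 mM L-glutamate, inhibitor added before enzyme, 15 min at room temperature. Quenched with Marfey's reagent; derivatised 60 min at 40 °C. D/L-Glu separated by C18 HPLC, A340. Conversion from D/(D+L) peak areas over decreasing inhibitor concentrations gives IC50.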

Moraxella catarrhalis = test: Antibacterial activity against Moraxella catarrhalis BC-1 strain; assay type: functional
Streptococcus pneumoniae [3] = test: Antibacterial activity against Streptococcus pneumoniae Park1 strain; assay type: functional
Staphylococcus aureus = test: Antibacterial activity against Staphylococcus aureus 027 strain; assay type: functional
Streptococcus pneumoniae [4] = test: Antibacterial activity against Streptococcus pneumoniae R6 strain; assay type: functional

Compound	MIC (Streptococcus pneumoniae [1])	IC50 [2]	MIC (Moraxella catarrhalis)	MIC (Streptococcus pneumoniae [3])	MIC (Staphylococcus aureus)	MIC (Streptococcus pneumoniae [4])
N[C@H](C[C@H](Cc1cccc2ccccc12)C(=O)O)C(=O)O	3.9 µg/mL (≈ 13.6 µM)	5.6 µg/mL				
COc1cccc(C[C@@H](C[C@@H](N)C(=O)O)C(=O)O)c1	0.5 µg/mL (≈ 1.87 µM)	0.2 µg/mL				
CC(C)(C)c1ccc(C[C@@H](C[C@@H](N)C(=O)O)C(=O)O)cc1	1 µg/mL (≈ 3.41 µM)	0.6 µg/mL				
N[C@H](C[C@H](Cc1ccccc1-c1ccccc1)C(=O)O)C(=O)O	> 250 µg/mL	> 100 µg/mL				
N[C@H](C[C@H](Cc1ccc(-c2ccccc2)cc1)C(=O)O)C(=O)O	1 µg/mL (≈ 3.19 µM)	0.078 µg/mL				
N[C@H](C[C@H](Cc1ccc(Cl)cc1)C(=O)O)C(=O)O	0.5 µg/mL (≈ 1.84 µM)	0.3 µg/mL				
C#CC[C@@H](C[C@@H](N)C(=O)O)C(=O)O	31.3 µg/mL (≈ 169 µM)	5.5 µg/mL				
N[C@H](C[C@H](Cc1cccc(-c2cc3ccccc3s2)c1)C(=O)O)C(=O)O	0.5 µg/mL (≈ 1.35 µM)	0.3 µg/mL				
N[C@H](C[C@H](Cc1ccc([N+](=O)[O-])cc1)C(=O)O)C(=O)O	2 µg/mL (≈ 7.09 µM)	5.2 µg/mL				
N[C@H](C[C@H](C/C=C/c1ccc2ccccc2c1)C(=O)O)C(=O)O	0.5 µg/mL (≈ 1.6 µM)	0.5 µg/mL				
N[C@H](C[C@H](Cc1ccc(-c2ccsc2)cc1)C(=O)O)C(=O)O	0.24 µg/mL (≈ 0.751 µM)	0.32 µg/mL				
N[C@H](C[C@H](Cc1ccccc1)C(=O)O)C(=O)O	0.5 µg/mL (≈ 2.11 µM)	0.3 µg/mL				
N[C@H](C[C@H](Cc1ccccc1Br)C(=O)O)C(=O)O	31.3 µg/mL (≈ 99 µM)	6.3 µg/mL				
N[C@H](C[C@H](Cc1csc2ccccc12)C(=O)O)C(=O)O	7.8 µg/mL (≈ 26.6 µM)	1.7 µg/mL				
N[C@H](C[C@H](Cc1cc(Cl)cc(Cl)c1)C(=O)O)C(=O)O	3.9 µg/mL (≈ 12.7 µM)	3 µg/mL				
COc1cc(C[C@@H](C[C@@H](N)C(=O)O)C(=O)O)cc(OC)c1OC	> 250 µg/mL	81 µg/mL				
N[C@H](C[C@H](Cc1cccc(Br)c1)C(=O)O)C(=O)O	0.5 µg/mL (≈ 1.58 µM)	0.13 µg/mL				
N[C@H](C[C@H](C/C=C/c1ccccc1)C(=O)O)C(=O)O	0.4 µg/mL (≈ 1.52 µM)	0.1 µg/mL				
N[C@H](C[C@H](Oc1ccc(Oc2ccccc2)cc1)C(=O)O)C(=O)O	125 µg/mL (≈ 377 µM)	46.3 µg/mL				
N[C@H](C[C@H](Cc1cccs1)C(=O)O)C(=O)O	1 µg/mL (≈ 4.11 µM)	0.1 µg/mL				
N[C@H](C[C@H](Cc1cccc(Cl)c1)C(=O)O)C(=O)O	1 µg/mL (≈ 3.68 µM)	3.4 µg/mL				
N[C@H](C[C@H](Cc1cccc(C(F)(F)F)c1)C(=O)O)C(=O)O	0.5 µg/mL (≈ 1.64 µM)	0.8 µg/mL				
N[C@H](C[C@H](Cc1ccc(NC(=O)Nc2ccccc2)cc1)C(=O)O)C(=O)O	15.6 µg/mL (≈ 42 µM)	0.49 µg/mL				

Compound	MIC (Streptococcus pneumoniae [1])	IC50 [2]	MIC (Moraxella catarrhalis)	MIC (Streptococcus pneumoniae [3])	MIC (Staphylococcus aureus)	MIC (Streptococcus pneumoniae [4])
N[C@H](C[C@H](CCCc1ccccc1)C(=O)O)C(=O)O	3.9 µg/mL (≈ 14.7 µM)	0.5 µg/mL				
N[C@H](C[C@H](Cc1ccc(-c2cc3ccccc3s2)cc1)C(=O)O)C(=O)O	3.9 µg/mL (≈ 10.6 µM)	0.65 µg/mL				
N[C@H](C[C@H](Cc1ccc(NS(=O)(=O)c2ccccc2)cc1)C(=O)O)C(=O)O	> 250 µg/mL	10.2 µg/mL				
N[C@H](C[C@H](Cc1ccc(-c2ccc3ccccc3c2)cc1)C(=O)O)C(=O)O	7.8 µg/mL (≈ 21.5 µM)	0.42 µg/mL				
N[C@H](C[C@H](Cc1nc2ccccc2s1)C(=O)O)C(=O)O	0.24 µg/mL (≈ 0.815 µM)	0.38 µg/mL				
N[C@H](C[C@H](CNC(=O)c1ccccc1)C(=O)O)C(=O)O	62.5 µg/mL (≈ 223 µM)	9.4 µg/mL				
N[C@H](C[C@H](Cc1cc2ccccc2o1)C(=O)O)C(=O)O	0.24 µg/mL (≈ 0.866 µM)	0.1 µg/mL				
N[C@H](C[C@H](Cc1cc(C(F)(F)F)cc(C(F)(F)F)c1)C(=O)O)C(=O)O	> 250 µg/mL	> 100 µg/mL				
N[C@H](C[C@H](Oc1ccccc1)C(=O)O)C(=O)O	62.5 µg/mL (≈ 261 µM)	26.5 µg/mL				
N[C@H](C[C@H](Cc1cccc([N+](=O)[O-])c1)C(=O)O)C(=O)O	2 µg/mL (≈ 7.09 µM)	5.2 µg/mL				
COc1ccc(C[C@@H](C[C@@H](N)C(=O)O)C(=O)O)cc1	0.5 µg/mL (≈ 1.87 µM)	0.1 µg/mL				
N[C@H](C[C@H](C/C=C/C=C/c1ccccc1)C(=O)O)C(=O)O	3.9 µg/mL (≈ 13.5 µM)	9.1 µg/mL				
N[C@H](C[C@H](Oc1ccc(-c2ccccc2)cc1)C(=O)O)C(=O)O	31.3 µg/mL (≈ 99.3 µM)	8.2 µg/mL				
N[C@H](C[C@H](CC#Cc1ccccc1)C(=O)O)C(=O)O	2 µg/mL (≈ 7.65 µM)	0.37 µg/mL				
N[C@H](C[C@H](Cc1sc2ccccc2c1Cl)C(=O)O)C(=O)O	0.5 µg/mL (≈ 1.53 µM)	0.01 µg/mL				
N[C@H](C[C@H](Cc1cccc(-c2ccccc2)c1)C(=O)O)C(=O)O	0.5 µg/mL (≈ 1.6 µM)	0.7 µg/mL				
N[C@H](C[C@H](CCCC1CCCCC1)C(=O)O)C(=O)O	2 µg/mL (≈ 7.37 µM)	0.6 µg/mL				
N[C@H](C[C@H](Cc1ccccc1Cl)C(=O)O)C(=O)O	3.9 µg/mL (≈ 14.4 µM)	7.1 µg/mL				
N[C@H](C[C@H](Cc1ccc2ccccc2c1)C(=O)O)C(=O)O	0.25 µg/mL (≈ 0.87 µM)	0.1 µg/mL	62.5 µg/mL (≈ 218 µM)	3.9 µg/mL (≈ 13.6 µM)	> 250 µg/mL	0.25 µg/mL (≈ 0.87 µM)
N[C@H](C[C@H](Cc1cc2ccccc2[nH]1)C(=O)O)C(=O)O	62.5 µg/mL (≈ 226 µM)	9.8 µg/mL				
N[C@H](C[C@H](Cc1ccc(C(F)(F)F)cc1)C(=O)O)C(=O)O	7.8 µg/mL (≈ 25.6 µM)	0.8 µg/mL				
N[C@H](C[C@H](Cc1cccc(-c2ccco2)c1)C(=O)O)C(=O)O	0.24 µg/mL (≈ 0.791 µM)	0.5 µg/mL				
N[C@H](C[C@H](Cc1cc2ccccc2s1)C(=O)O)C(=O)O	0.24 µg/mL (≈ 0.818 µM)	0.036 µg/mL	> 250 µg/mL	0.24 µg/mL (≈ 0.818 µM)	> 250 µg/mL	0.24 µg/mL (≈ 0.818 µM)
